Experimental data as given in ChEMBL document CHEMBL5038571, “Design and Synthesis of EZH2-Based PROTACs to Degrade the PRC2 Complex for Targeting the Noncatalytic Activity of EZH2” (J Med Chem, 2021).
Active and inactive are the calls of the source. No cut-off for these calls is given here.

Experiments:
[1] = target: T1, Protein cereblon/Histone-lysine N-methyltransferase EZH2 (Homo sapiens) (UniProt Q15910+Q96SW2); assay: PROTAC activity at CRBN E3 ligase/EZH2 in PRC2 complex in human WSUDLCL2 cells assessed as downregulation of SUZ12 expression at 1 uM pretreated with lenalidomide for 4 hrs followed by compound addition and measured after 48 hrs by Western blot analysis; type: cell-based
How it was run: (§1)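 WSU-DLCL-2 cells pretreated 4 h with the named inhibitor, then compound added and incubated a further 48 h. EZH2, SUZ12, EED and RbAp48 measured by western blot (nitrocellulose transfer, skim-milk block, primary antibody overnight at 4 °C, chemiluminescent detection).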

[2] = target: T1, Protein cereblon/Histone-lysine N-methyltransferase EZH2 (Homo sapiens); assay: PROTAC activity at CRBN E3 ligase/EZH2 in PRC2 complex in human WSUDLCL2 cells assessed as downregulation of EED expression at 1 uM pretreated with MLN4924 for 4 hrs followed by compound addition and measured after 48 hrs by Western blot analysis; type: cell-based; how it was run: as §1
[3] = target: T1, Protein cereblon/Histone-lysine N-methyltransferase EZH2 (Homo sapiens); assay: PROTAC activity at CRBN E3 ligase/EZH2 in PRC2 complex in human A2780 cells assessed as induction of SUZ12 degradation by measuring reduction in SUZ12 protein level at 1 uM incubated for 48 hrs by Western blot analysis; type: cell-based
How it was run: (§2)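 Cancer cell lines exposed to 1 μM compound for 48 h. Lysates immunoblotted (SDS-PAGE, nitrocellulose, 5% milk block, primary antibody overnight at 4 °C) for EZH2, SUZ12, EED, RbAp48 and H3K27me3. Bands quantified by densitometry and normalized to GAPDH.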

[4] = target: T1, Protein cereblon/Histone-lysine N-methyltransferase EZH2 (Homo sapiens); assay: PROTAC activity at CRBN E3 ligase/EZH2 in PRC2 complex in human A2780 cells assessed as induction of EZH2 degradation by measuring reduction in EZH2 protein level at 1 uM incubated for 48 hrs by Western blot analysis; type: cell-based; how it was run: as §2
[5] = target: T1, Protein cereblon/Histone-lysine N-methyltransferase EZH2 (Homo sapiens); assay: PROTAC activity at CRBN E3 ligase/EZH2 in PRC2 complex in human WSUDLCL2 cells assessed as induction of RbAp48 degradation at 1 uM measured up to 2 hrs by Western blot analysis; type: cell-based; settings: time hrs <=2
[6] = target: T1, Protein cereblon/Histone-lysine N-methyltransferase EZH2 (Homo sapiens); assay: PROTAC activity at CRBN E3 ligase/EZH2 in PRC2 complex in human WSUDLCL2 cells assessed as downregulation of SUZ12 expression at 1 uM pretreated with MG-132 for 4 hrs followed by compound addition and measured after 48 hrs by Western blot analysis; type: cell-based; how it was run: as §1
[7] = target: T1, Protein cereblon/Histone-lysine N-methyltransferase EZH2 (Homo sapiens); assay: PROTAC activity at CRBN E3 ligase/EZH2 in PRC2 complex in human DU-145 cells assessed as induction of SUZ12 degradation by measuring reduction in SUZ12 protein level at 1 uM incubated for 48 hrs by Western blot analysis; type: cell-based; how it was run: as §2
[8] = system: Pfeiffer; assay: Upregulation of CDKN2A mRNA expression in human Pfeiffer cells at 1 uM incubated for 48 hrs by qRT-PCR analysis; type: functional, cell-based
How it was run: (§3)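 WSU-DLCL-2 or Pfeiffer cells treated 48 h. Trizol RNA extraction, reverse transcription, SYBR qPCR (95 °C 30 s; 40 cycles of 95 °C 6 s, 60 °C 20 s). mRNA normalized to DMSO-treated cells; mean ± SD of three independent experiments, t-test.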

[9] = target: T1, Protein cereblon/Histone-lysine N-methyltransferase EZH2 (Homo sapiens); assay: PROTAC activity at CRBN E3 ligase/EZH2 in PRC2 complex in human WSUDLCL2 cells assessed as induction of SUZ12 degradation incubated for 48 hrs by Western blot analysis; type: cell-based; settings: dose 1-10 µM
How it was run: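 WSU-DLCL-2 cells treated 48 h (1 μM for the single-concentration screen), lysed; SDS-PAGE, nitrocellulose transfer, 5% milk block, primary antibody 4 °C overnight, chemiluminescence. Bands quantified by densitometry, normalized to GAPDH, expressed relative to DMSO-treated cells; mean ± SD of three independent experiments, t-test.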

[10] = target: T1, Protein cereblon/Histone-lysine N-methyltransferase EZH2 (Homo sapiens); assay: PROTAC activity at CRBN E3 ligase/EZH2 in PRC2 complex in human SK-OV-3 cells assessed as induction of SUZ12 degradation by measuring reduction in SUZ12 protein level at 1 uM incubated for 48 hrs by Western blot analysis; type: cell-based
How it was run: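 Cells cultured in DMEM or RPMI 1640 with 10% FBS and 1% penicillin-streptomycin, 37 °C, 5% CO2; exposed to 1 μM compound for 48 h. Lysates run on SDS-PAGE and transferred to nitrocellulose. Blocked 2 h in 5% skim milk, primary antibody overnight at 4 °C, then secondary antibody. Chemiluminescent detection of PRC2 subunits and H3K27me3.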

[11] = system: WSUDLCL2; assay: Inhibition of PRC2 in human WSUDLCL2 cells assessed as suppression H3K27 trimethylation incubated for 48 hrs by Western blot analysis; type: cell-based
How it was run: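 Lysates run on SDS-PAGE and transferred to nitrocellulose. Membranes blocked with 5% skim milk for 2 h, primary antibody applied overnight at 4 °C, then secondary antibody and chemiluminescent detection of histone H3 methylation marks.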

[12] = system: WSUDLCL2; assay: Upregulation of TXINP mRNA expression in human WSUDLCL2 cells at 1 uM incubated for 48 hrs by qRT-PCR analysis; type: functional, cell-based; how it was run: as §3
[13] = target: T1, Protein cereblon/Histone-lysine N-methyltransferase EZH2 (Homo sapiens); assay: PROTAC activity at CRBN E3 ligase/EZH2 in PRC2 complex in human DU-145 cells assessed as reduction in H3K27me3 level at 1 uM incubated for 48 hrs by Western blot analysis; type: cell-based; how it was run: as §2
[14] = system: NCI-H1299; assay: Downregulation of CHEK1 mRNA expression in human NCI-H1299 cells at 10 uM incubated for 48 hrs by qRT-PCR analysis; type: functional, cell-based
How it was run: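 Cells treated 48 h. Total RNA extracted with Trizol, reverse-transcribed, and SYBR RT-qPCR run: 95 °C 30 s, then 40 cycles of 95 °C 6 s and 60 °C 20 s. mRNA normalized to the DMSO-treated group. Mean SD of three independent experiments, t-test versus DMSO.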

[15] = system: WSUDLCL2; assay: Antiproliferative activity against human WSUDLCL2 cells harboring EZH2-Y641F mutant assessed as inhibition of cell growth at 10 uM incubated for 9 days by optical microscopic analysis; type: functional, cell-based; settings: time 9.0 day
How it was run: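 WSU-DLCL-2 cells seeded at 5 × 10³ per well, incubated 24 h, then exposed to 10 μM compound for 9 days with medium refreshed. Cells photographed and counted on days 1, 3, 5, 7 and 9. Mean SD of three independent experiments, t-test versus DMSO.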

[16] = target: Polycomb protein EED (Homo sapiens) (UniProt O75530); assay: Binding affinity to EED in human WSUDLCL2 cells assessed as thermal stability by measuring shift in temperature at 60 uM pretreated with proteasome inhibitor MG132 for 1 hr followed by compound addition incubated for 2 hrs by cellular thermal shift based Western blot analysis; type: cell-based
How it was run: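 Cellular thermal shift: cells suspended at 1.5 × 10⁶/mL and pretreated with MG-132 (5 μM, 1 h), then given 60 μM compound for 2 h with a DMSO control. Cells were lysed in RIPA with cocktail for 1 h. Supernatant aliquots were heated 6 min at 45, 48, 51, 54, 57 and 60 °C and centrifuged 15 min. Soluble protein was immunoblotted; bands quantified by densitometry; three independent experiments.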

[17] = target: T1, Protein cereblon/Histone-lysine N-methyltransferase EZH2 (Homo sapiens); assay: PROTAC activity at CRBN E3 ligase/EZH2 in PRC2 complex in human DU-145 cells assessed as induction of EED degradation by measuring reduction in EED protein level at 1 uM incubated for 48 hrs by Western blot analysis; type: cell-based; how it was run: as §2

T1 sequence (Q15910 whole entry, looked up): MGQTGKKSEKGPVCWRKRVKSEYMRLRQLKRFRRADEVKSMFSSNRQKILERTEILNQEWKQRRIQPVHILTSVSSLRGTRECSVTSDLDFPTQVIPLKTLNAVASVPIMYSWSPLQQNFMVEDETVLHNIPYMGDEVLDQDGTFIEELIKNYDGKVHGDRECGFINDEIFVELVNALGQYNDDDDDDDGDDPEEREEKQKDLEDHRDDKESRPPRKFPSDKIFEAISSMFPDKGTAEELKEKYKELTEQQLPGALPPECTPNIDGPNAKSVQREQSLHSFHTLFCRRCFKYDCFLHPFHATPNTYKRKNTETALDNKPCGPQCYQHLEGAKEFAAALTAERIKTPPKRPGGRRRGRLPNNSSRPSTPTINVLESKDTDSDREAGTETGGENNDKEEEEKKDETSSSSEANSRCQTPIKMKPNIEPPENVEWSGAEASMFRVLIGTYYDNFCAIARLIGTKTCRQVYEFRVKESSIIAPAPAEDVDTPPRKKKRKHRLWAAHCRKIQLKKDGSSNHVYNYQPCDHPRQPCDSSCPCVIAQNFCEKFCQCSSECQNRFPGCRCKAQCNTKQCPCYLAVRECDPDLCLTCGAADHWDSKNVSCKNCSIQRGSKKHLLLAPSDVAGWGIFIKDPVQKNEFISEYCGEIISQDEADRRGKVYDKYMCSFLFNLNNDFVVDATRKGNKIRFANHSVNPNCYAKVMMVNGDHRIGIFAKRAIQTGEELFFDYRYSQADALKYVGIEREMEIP
T1 sequence (Q96SW2 whole entry, looked up): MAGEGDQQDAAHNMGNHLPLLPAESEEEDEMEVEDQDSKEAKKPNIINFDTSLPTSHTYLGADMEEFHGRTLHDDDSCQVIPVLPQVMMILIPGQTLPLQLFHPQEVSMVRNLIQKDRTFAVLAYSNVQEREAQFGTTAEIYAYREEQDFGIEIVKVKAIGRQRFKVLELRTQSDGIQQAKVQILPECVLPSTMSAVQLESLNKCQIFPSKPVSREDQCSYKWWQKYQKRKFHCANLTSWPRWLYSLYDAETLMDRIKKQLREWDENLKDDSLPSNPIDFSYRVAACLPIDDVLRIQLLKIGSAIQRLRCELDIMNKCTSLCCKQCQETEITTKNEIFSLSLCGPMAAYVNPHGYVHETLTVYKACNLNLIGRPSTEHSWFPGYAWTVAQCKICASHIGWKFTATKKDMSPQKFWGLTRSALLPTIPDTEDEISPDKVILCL
Polycomb protein EED (Homo sapiens), sequence (O75530 2-441 limits assumed): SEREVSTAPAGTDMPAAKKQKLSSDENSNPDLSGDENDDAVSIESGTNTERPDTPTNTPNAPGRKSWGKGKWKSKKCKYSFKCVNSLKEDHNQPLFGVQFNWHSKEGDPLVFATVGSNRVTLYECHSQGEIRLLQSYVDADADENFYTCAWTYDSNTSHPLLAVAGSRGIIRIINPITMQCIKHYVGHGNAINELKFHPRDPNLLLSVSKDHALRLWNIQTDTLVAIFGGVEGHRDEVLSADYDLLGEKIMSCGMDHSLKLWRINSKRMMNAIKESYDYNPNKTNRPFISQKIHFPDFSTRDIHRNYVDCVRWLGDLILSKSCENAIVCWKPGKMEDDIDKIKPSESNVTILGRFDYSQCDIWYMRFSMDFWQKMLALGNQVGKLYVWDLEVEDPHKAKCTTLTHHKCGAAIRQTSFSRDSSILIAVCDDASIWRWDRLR

CCN(c1cc(-c2ccc(CN3CCN(CCCCCCCOc4cccc5c4C(=O)N(C4CCC(=O)NC4=O)C5=O)CC3)cc2)cc(C(=O)NCc2c(C)cc(C)[nH]c2=O)c1C)C1CCOCC1 (configuration not stated)
Activity [1]: inactive
Activity [2]: inactive
Activity [3]: Active
Activity [4]: Active
Activity [5]: inactive
Activity [6]: inactive
Activity [7]: Active
Activity [8]: inactive
Activity [9]: Dose-Dependent Effect
Activity [10]: Active
inhibition [11]: Dose-Dependent Effect
Activity [12]: inactive
Activity [13]: Active
Activity [14]: Active
Activity [15]: Active
Activity [16]: inactive
Activity [17]: Active
